The values below come from ChEMBL document CHEMBL1154369, “Betulin-derived compounds as inhibitors of alphavirus replication” (J Nat Prod, 2009).

The structures appear in SMILES notation. pIC50: −log10 of the molar value. Active and inactive are the calls of the source. The calls are words filed in the database; no cut-off is given here.

Series [1] concerns Semliki Forest virus. The experiment in a line: Antiviral activity against SFV infected in BHK cells assessed as surviving virus fraction at 50 uM after 14 hrs by luciferase reporter gene assay. The arrangement: scale not given here. Format: functional.
In series [2] the test system is Semliki Forest virus. Briefly: Antiviral activity against SFV infected in BHK cells after 14 hrs by luciferase reporter gene assay. Type of series: functional, organism-based. The settings on record: for pIC50: read-out: IC50; for IC50: read-out: pIC50 (converted). In a few lines: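 SFV-Rluc reporter virus from infectious cDNA clone; BHK-21 cells infected at low multiplicity (0.001 PFU/cell) and incubated 14 h, spanning over 2 infectious cycles. Serial dilutions of each derivative tested. Luciferase read-out as surviving virus fraction. IC50 from a sigmoidal dose-response fit; means ± SD, n = 6. 3′-Amino-3′-deoxyadenosine (20 µM) served as screen positive control.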

Series [3] in a line: Cytotoxicity against human HuH7 cells assessed as cell viability at 50 uM after 24 hrs.
Series [4] is described as follows: Cytotoxicity against human HuH7 cells assessed as cell viability at 500 uM after 24 hrs. Format: cell-based, Huh-7. The following applies: read-out: Activity. In a few lines:
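Huh-7 human hepatocellular carcinoma cells exposed 24 h to derivative at 500 µM in an extended cytotoxicity analysis. Viability measured as intracellular ATP content and reported as surviving fraction.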

Another series concerns Sindbis virus. Briefly: Antiviral activity against Sindbis virus infected in BHK cells assessed as inhibition of RNA synthesis after 14 hrs by [3H]uridine incorporation assay. The following applies: for pIC50: read-out: IC50; for IC50: read-out: pIC50 (converted). Type of series: functional, organism-based. In a few lines:
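Sindbis virus from infectious cDNA clone grown in BHK-21 cells. Viral RNA synthesis rate measured by [3H]-uridine labeling. Serial compound dilutions from 16 pM to 50 µM. IC50 from nonlinear regression to sigmoidal dose-response curves; means ± SD, n = 4.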

In series [5] the test system is Semliki Forest virus. Briefly: Antiviral activity against SFV infected in BHK cells assessed as decrease in surviving virus fraction at 50 uM treated during time of viral adsorption for 1 hr measured after 5 hrs by luciferase reporter gene assay. Type of series: functional, organism-based. The gist of the method:
(§1)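 Time-of-addition run with SFV-Rluc at high multiplicity (5 PFU/cell) in BHK-21 cultures, covering a single replication cycle. Compound present throughout (0-5 h), only during adsorption (0-1 h), at 1-5 h, or at 2-5 h. Surviving fraction is the remaining Renilla luciferase activity, read at 5 h per legend (4.5 h in text); means ± SD, n = 4.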

The subject of series [6] is Semliki Forest virus. Briefly: Antiviral activity against SFV infected in BHK cells assessed as decrease in surviving virus fraction at 50 uM treated 1 hr after viral adsorption measured after 5 hrs by luciferase reporter gene assay. Type of series: functional, organism-based. The gist of the method:
as §1

Series [7] deals with Semliki Forest virus. The experiment in a line: Antiviral activity against SFV infected in BHK cells assessed as decrease in surviving virus fraction at 50 uM treated 2 hr after viral adsorption measured after 5 hrs by luciferase reporter gene assay. Format: functional, organism-based. In a few lines: as §1
The test system of series [8] is Semliki Forest virus. Briefly: Antiviral activity against SFV infected in BHK cells assessed as decrease in surviving virus fraction at 200 uM treated during time of viral adsorption for 1 hr measured after 5 hrs by luciferase reporter gene assay. Format: functional, organism-based. The gist of the method: as §1
Series [9] relates to Semliki Forest virus. The experiment in a line: Antiviral activity against SFV infected in BHK cells assessed as decrease in surviving virus fraction at 200 uM treated 1 hr after viral adsorption measured after 5 hrs by luciferase reporter gene assay. Format: functional, organism-based. In a few lines: as §1
The subject of series [10] is Semliki Forest virus. Briefly: Antiviral activity against SFV infected in BHK cells assessed as surviving virus fraction at 50 uM after 14 hrs by luciferase reporter gene assay in presence of 50 ug/ml guanosine. Type of series: functional, organism-based.
The subject of series [11] is Semliki Forest virus. The experiment in a line: Antiviral activity against SFV infected in BHK cells assessed as surviving virus fraction at 20 uM after 14 hrs by luciferase reporter gene assay. Format: functional. In a few lines:
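BHK-21 cells were infected with the luciferase marker virus SFV-Rluc, made from an infectious cDNA clone, at a low multiplicity of 0.001 PFU/cell. Infection ran through more than 2 infectious cycles over a 14 h incubation, and the read-out was luciferase reporter activity. The surviving fraction was the percentage of viral replication remaining. The screen was automated and run in triplicate.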

Series [12] has as its system Semliki Forest virus. The experiment in a line: Antiviral activity against SFV infected in BHK cells assessed as decrease in surviving virus fraction at 200 uM treated 2 hr after viral adsorption measured after 5 hrs by luciferase reporter gene assay. Format: functional, organism-based. In a few lines: as §1
Series [13] relates to Semliki Forest virus. Briefly: Antiviral activity against SFV infected in BHK cells assessed as surviving virus fraction at 200 uM after 14 hrs by luciferase reporter gene assay in presence of 50 ug/ml guanosine. Format: functional, organism-based.

Consider `CC(=O)OC[C@]12CC[C@]3(C(C)C)C1=C1[C@H](C[C@@H]4[C@@]5(C)CC[C@H](OC(C)=O)C(C)(C)[C@@H]5CC[C@@]4(C)[C@]1(C)CC2)n1c(=O)n(-c2ccccc2)c(=O)n13`, for which the Activity in the series with Semliki Forest virus [1] is recorded as 13%. Moreover, the pIC50 is 4.71 in the series on Semliki Forest virus [2] and 5.21 with Sindbis virus. In addition, the IC50 was 19.5 µM in the series with Semliki Forest virus [2] and 6.17 µM with Sindbis virus. The viability at 24 h, 50 µM in [3] amounted to 87%. Besides, the viability at 24 h, 500 µM in [4] was greater than 80%. The result with Semliki Forest virus [5] and with Semliki Forest virus [8] was inactive. In addition, the result in the series on Semliki Forest virus [6], in the series on Semliki Forest virus [7], in the series on Semliki Forest virus [9] and with Semliki Forest virus [10] was Active.
Take `Nc1ncnc2c1ncn2[C@@H]1O[C@H](CO)[C@@H](N)[C@H]1O`: the pIC50 with Semliki Forest virus [2] is 4.74. The Activity in the series on Semliki Forest virus [11] was 12%.
`C=C(C)[C@@H]1CC[C@]2(C(=O)O)CC[C@]3(C)[C@H](CC[C@@H]4[C@@]5(C)CC[C@H](O)C(C)(C)[C@@H]5CC[C@]43C)[C@@H]12` [BETULINIC ACID]: in the series on Semliki Forest virus [1], the Activity was found to be 18%. Further, the figures for the pIC50 with Semliki Forest virus [2] and in the series on Sindbis virus were 4.84 and 6.30, respectively. In addition, the IC50 was 14.5 µM with Semliki Forest virus [2] and 0.457 µM with Sindbis virus. Also, the viability at 24 h, 50 µM in series [3] worked out at 123%. For the same compound, the viability at 24 h, 500 µM in [4] was greater than 80%. Moreover, the result in the series with Semliki Forest virus [5] and in the series with Semliki Forest virus [8] was inactive. Besides, the result with Semliki Forest virus [6], in the series with Semliki Forest virus [7], in the series with Semliki Forest virus [9], in the series with Semliki Forest virus [12] and with Semliki Forest virus [10] was Active.
Take `NC(=O)c1ncn([C@@H]2O[C@H](CO)[C@@H](O)[C@H]2O)n1` [RIBAVIRIN]: in the series with Semliki Forest virus [2], the pIC50 was 4.02 and the IC50 is 95.5 µM. Besides, the outcome in the series with Semliki Forest virus [13] was inactive.
